# Source: paper PMC12040637 (Iranian Biomedical Journal, 2024)
# Where “and” joins values, the source holds several entries; their conditions need not be identical. Equal values may be shown once.
# How the values were obtained:
# [1] = test system: Hep G2 cells; assay: MTT cytotoxic assay; assay type: cell-based; conditions: for IC50: Homo sapiens, HepG2, 24 h, read-out: Hep G2 cells IC50
# Method in brief: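 Hep G2 cells (Pasteur Institute of Iran) seeded at 10,000 cells/well and grown 24 h at 37 °C, 5% CO2. Extract and fractions were tested at 12.5–200 μg/mL for 24 h. MTT was then added for 4 h at 37 °C, and formazan was dissolved in DMSO and read at 570 nm. IC50 came from plots of growth inhibition against concentration; mean ± SD of triplicates.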
# [2] = NO radical scavenging; assay type: biochemical; conditions: for NO scavenging ability percentage: 200 μg/mL, mean ± SD of triplicate
# Method in brief: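 Sodium nitroprusside (50 µL, 10 mmol) and 50 µL MeOH were added to 50 µL sample and incubated at 25 °C for 150 min. Then 100 µL Griess reagent was added for 5 min at room temperature, and absorbance was read at 542 nm. Blanks held sample, nitroprusside and MeOH without Griess reagent. Inhibition ratio was calculated from sample, blank and control absorbances; triplicate.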
# [3] = DPPH radical scavenging activity assay; assay type: biochemical; conditions: 30 min at 37 °C, absorbance 517 nm; mean ± SD of triplicate
# Method in brief: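 20 µL of sample (6.25–3200 μg/mL solutions) mixed with 200 µL methanolic DPPH and kept dark at 37 °C for 30 min; absorbance read at 517 nm. Blanks held sample plus MeOH; controls held MeOH plus DPPH. Percent inhibition was calculated from control and blank absorbances. Quercetin was the standard; triplicate runs.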
# [4] = test system: Hep G2 cells; assay: CAA assay; assay type: cell-based; conditions: Homo sapiens, HepG2, read-out: CAA IC50
# Method in brief: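 Hep G2 cells seeded at 6 × 10^4 cells/well overnight, then washed three times with PBS. Cells were incubated at 37 °C in treatment medium containing extract at various concentrations plus 25 µM DCFH-DA, then washed with PBS. AAPH was added, and fluorescence (ex 485/em 538 nm) was read every 5 min for 1 h at 37 °C. IC50 is the concentration scavenging 50% of AAPH radicals; quercetin was the standard; triplicates.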
# [5] = ABTS radical cation scavenging assay; assay type: biochemical; conditions: absorbance 734 nm after 15 minutes; mean ± SD of triplicate
# Method in brief: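 ABTS radical cation made by mixing aqueous ABTS diammonium salt with ammonium persulfate, then kept dark at room temperature for 16 h. It was diluted with ethanol to A734 0.70 ± 0.05. 200 µL radical solution was added to 20 µL of samples at a range of concentrations, and A734 was read after 15 min. IC50 reported as mean ± SD of three replicates.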
# [6] = ORAC assay; assay type: biochemical; conditions: Trolox equivalents
# Method in brief: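 Blank, Trolox standard or sample (20 µL) in 75 mM potassium phosphate buffer was plated in triplicate with 200 µL of 0.96 µM fluorescein and held at 37 °C for 20 min. AAPH was then added, and fluorescence decay (ex 485/em 538 nm) was recorded every 4.5 min for 2.5 h. Values were expressed as Trolox equivalents.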
# [7] = test system: protease; assay: Determination of protease inhibition; assay type: biochemical; conditions: casein 1%, 25 °C, 10 minutes
# Method in brief: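 Samples prepared at 1–300 µg/mL; 50 µL was combined with 200 µL of 50 mM phosphate buffer, then protease and 1% casein substrate were added. The mixture was incubated at 25 °C for 10 min and stopped with 10% trichloroacetic acid. After 21 min it was centrifuged at 895 ×g for 5 min, and supernatant absorbance was read at 280 nm. IC50 as mean ± SD of three replicates.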
# [8] = FRAP assay; assay type: biochemical; conditions: absorbance 593 nm; mean ± SD of triplicate
# Method in brief: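 FRAP reagent: 300 mM acetate buffer pH 3.6, 10 mM TPTZ in 40 mM HCl and 20 mM FeCl3·6H2O at 10:1:1, held dark at 37 °C for 10 min. 20 µL sample (6.25–3200 μg/mL solutions) was added to 180 µL pre-warmed reagent; controls held MeOH. Absorbance was read at 593 nm, and the FRAP value was calculated against the control; triplicate analysis.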
DPPH IC50 [3] [µg/mL],IC50 [4] [µg/mL],ABTS IC50 [5] [µg/mL],Protease inhibition IC50 [7] [µg/mL],FRAP IC50 [8] [µg/mL],Structure (SMILES),"Hep G2 cells IC50 ([1]; MTT, 24 h treatment, mean ± SD) [µg/mL]",NO scavenging ability percentage [2],NO scavenging ability percentage ([2]; listed as oleanolic acid) [%],IC50 [1] [µg/mL],cytotoxic effect on the Hep G2 cell line (in words) ([1]; MTT),ORAC TE [6] [TE],NO scavenging [2] [µg/mL],ORAC TE ([6]; listed as rosmarinic acid) [TE],NO scavenging ability percentage ([2]; listed as ursolic acid) [%]
,,,,,"N.N.[Cl][Pt][Cl] [Cisplatin, reference compound]",12.65 ± 0.78,,,,,,,,
>2000,> 200,>2000,28.0 ± 0.2,198.86 ± 1.49,CC1(C)CC[C@]2(C(=O)O)CC[C@]3(C)C(=CC[C@@H]4[C@@]5(C)CC[C@H](O)C(C)(C)[C@@H]5CC[C@]43C)[C@@H]2C1 [Oleanolic acid],,48.82 ± 0.91%,48.82,123 ± 8.84,low antiproliferative effect,0.46,,,
26.51 ± 0.06,38.9 ± 0.87,26.35 ± 0.03,,18.53 ± 0.12,"O=c1c(O)c(-c2ccc(O)c(O)c2)oc2cc(O)cc(O)c12 [Quercetin, quercetin, reference compound]",,89.96 ± 0.01%,,,,1.06,,,
28.39 ± 0.75,171,39.52 ± 0.72,17.0 ± 0.3,31.87 ± 0.67,O=C(/C=C/c1ccc(O)c(O)c1)O[C@H](Cc1ccc(O)c(O)c1)C(=O)O [Rosmarinic acid],,71.44 ± 0.37% and 71.44 ± 1.04%,,47.8 ± 5.87,,0.60,71.44 ± 1.04,0.6,
33.48 ± 0.52,> 200,87.31 ± 0.68,22.4 ± 0.1,42.62 ± 0.86,"C[C@@H]1O[C@@H](OC[C@H]2O[C@@H](Oc3c(-c4ccc(O)c(O)c4)oc4cc(O)cc(O)c4c3=O)[C@H](O)[C@@H](O)[C@@H]2O)[C@H](O)[C@H](O)[C@H]1O [Rutin, Quercetin-3-O-rutoside]",,81.30 ± 0.37%,,63.9 ± 0.96,,0.83,,,
>2000,184 ± 9.25,>2000,24.5 ± 0.1,298.51 ± 1.76,C[C@H]1[C@H](C)CC[C@]2(C(=O)O)CC[C@]3(C)C(=CC[C@@H]4[C@@]5(C)CC[C@H](O)C(C)(C)[C@@H]5CC[C@]43C)[C@H]12 [Ursolic acid],,55.52 ± 0.43%,,> 200,,0.31,,,55.52
